Eight compounds from ChEMBL document CHEMBL1134454, “Synthesis and evaluation of oxodioxolenylmethyl carbamate prodrugs of pseudomycins” (2001) can be followed below.

The species named for assay [1] is Mus musculus. Description: Evaluated for tail vein toxicity assay in male ICR mice; Positive. The format is functional, organism-based.
A further assay deals with Cryptococcus neoformans. Put plainly: In vitro potency against Cryptococcus neoformans. Format: functional. The essentials:
(§1)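 Broth microdilution in Sabouraud broth. Compounds were dissolved in DMSO and diluted to 20 μg/mL final in the first well, then serially 2-fold. Yeasts were grown on Sabouraud dextrose agar at 35 °C for 24 h, suspended in saline and adjusted to 2×10^5/mL in broth. A. fumigatus spores were taken from potato dextrose agar mycelia into 0.1% Tween 80/saline. MIC was the lowest concentration giving 90–100% visible growth inhibition versus controls.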

The next assay has as its system Candida albicans. Put plainly: In vitro potency against Candida albicans. Format: functional. The gist of the method: as §1
The test system of another assay is Aspergillus fumigatus. Description: In vitro potency against Aspergillus fumigatus. Format: functional. The gist of the method: as §1
The species named for assay [2] is Mus musculus. Description: Drug concentration required to achieve 50% survival of fungal infection compared with untreated animals in experiment 2. The format is functional. The essentials:
(§2)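 Outbred male ICR mice (18–20 g), X-irradiated 400 r 24 h before infection. C. albicans A26 blastospores, 2×10^6 per mouse, given iv by lateral tail vein. Dosed 0.2 mL at 20, 10 and 5 mg/kg at 0, 4, 24 and 48 h post-infection, in 4.0% hydroxypropyl cyclodextrin/sodium acetate pH 7.0/1.75% dextrose. Survival followed 7 days; ED50 by Reed and Muench.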

For assay [3], the species on record is Mus musculus. Description: Evaluated for tail vein toxicity assay in male ICR mice; Partial positive. The format is functional, organism-based.
The species named for assay [4] is Mus musculus. Put plainly: Drug concentration required to achieve 50% survival of fungal infection compared with untreated animals in experiment 1. Format: functional. The gist of the method: as §2
For assay [5], the species on record is Mus musculus. Description: Evaluated for tail vein toxicity assay in male ICR mice; Negative. Format: functional, organism-based.

What is called MIC is the smallest concentration in the dilution series that meets the test's criterion for growth inhibition. Read a low MIC as a more susceptible organism. By ED50 is commonly meant the midpoint of the dose-response relation.

Converted amounts (≈) assume the structure as drawn. Bridge positions count the residues as written; N and C are the ends. Square brackets hold non-standard residues; d marks the D form. Peptide text beside a SMILES is read from it. * marks the point of attachment. Tetradecanoyl(3R-OH) = CCCCCCCCCCC[C@@H](O)CC(=O)*; Asp(3S-OH) = N[C@H](C(=O)O)[C@H](O)C(=O)O; Thr(4-Cl) = N[C@H](C(=O)O)[C@H](O)CCl; aThr = C[C@H](O)[C@H](N)C(=O)O; dDab = NCC[C@@H](N)C(=O)O; Dab = NCC[C@H](N)C(=O)O; Dhb = C/C=C(\N)C(=O)O A value given as a limit tells only on which side of the number the result lay.

With `C/C=C1\NC(=O)[C@H]([C@H](C)O)NC(=O)[C@H](CCN)NC(=O)[C@H](CCCCN)NC(=O)[C@H](CC(=O)O)NC(=O)[C@@H](CCN)NC(=O)[C@@H](NC(=O)C[C@H](O)CCCCCCCCCCC)COC(=O)[C@H]([C@H](O)CCl)NC(=O)[C@H]([C@H](O)C(=O)O)NC1=O` [PSEUDOMYCIN B] ({Tetradecanoyl(3R-OH)}-S[dDab]DK[Dab][aThr][Dhb][Asp(3S-OH)][Thr(4-Cl)]; ester 1-C), the Activity result in the assay filed under Mus musculus [1] is “Positive”. Besides, the MIC was 0.078 µg/mL (≈ 0.0646 µM) in the assay with Cryptococcus neoformans, 0.625 µg/mL (≈ 0.517 µM) against Candida albicans and greater than 20 µg/mL with Aspergillus fumigatus. Moreover, in the assay listed under Mus musculus [2], the 50% effect level (ED50) was put at a dose of 3.8 mg/kg.
For `C/C=C1\NC(=O)[C@H]([C@H](C)O)NC(=O)[C@H](CCNC(=O)OCc2oc(=O)oc2C)NC(=O)[C@H](CCCCN)NC(=O)[C@H](CC(=O)O)NC(=O)[C@@H](CCN)NC(=O)[C@@H](NC(=O)C[C@H](O)CCCCCCCCCCCCC)COC(=O)[C@H]([C@H](O)CCl)NC(=O)[C@H]([C@H](O)C(=O)O)NC1=O`, in the assay listed under Mus musculus [3], the Activity result is “Partial positive”. The same compound yielded an ED50 in the assay filed under Mus musculus [4] of 9 mg/kg.
For `C/C=C1\NC(=O)[C@H]([C@H](C)O)NC(=O)[C@H](CCNC(=O)OCc2oc(=O)oc2C)NC(=O)[C@H](CCCCN)NC(=O)[C@H](CC(=O)O)NC(=O)[C@@H](CCN)NC(=O)[C@@H](NC(=O)C[C@H](O)CCCCCCCCCCC)COC(=O)[C@H]([C@H](O)CCl)NC(=O)[C@H]([C@H](O)C(=O)O)NC1=O`, the MIC in the assay on Cryptococcus neoformans was 1.3 µg/mL (≈ 0.953 µM); against Candida albicans, 5 µg/mL (≈ 3.67 µM); in the assay on Aspergillus fumigatus, greater than 20 µg/mL. Also, the ED50 in the assay listed under Mus musculus [4] stood at 5.95 mg/kg. The Activity entry in the assay filed under Mus musculus [5] was “Negative”.
Take `C/C=C1\NC(=O)[C@H]([C@H](C)O)NC(=O)[C@H](CCN)NC(=O)[C@H](CCCCNC(=O)OCc2oc(=O)oc2C)NC(=O)[C@H](CC(=O)O)NC(=O)[C@@H](CCNC(=O)OCc2oc(=O)oc2C)NC(=O)[C@@H](NC(=O)C[C@H](O)CCCCCCCCCCCCC)COC(=O)[C@H]([C@H](O)CCl)NC(=O)[C@H]([C@H](O)C(=O)O)NC1=O`: the Activity result in the assay filed under Mus musculus [3] is “Partial positive”. In the assay listed under Mus musculus [4], this compound gave an ED50 greater than 20 mg/kg.
Consider `C/C=C1\NC(=O)[C@H]([C@H](C)O)NC(=O)[C@H](CCNC(=O)OCc2oc(=O)oc2C)NC(=O)[C@H](CCCCNC(=O)OCc2oc(=O)oc2C)NC(=O)[C@H](CC(=O)O)NC(=O)[C@@H](CCNC(=O)OCc2oc(=O)oc2C)NC(=O)[C@@H](NC(=O)C[C@H](O)CCCCCCCCCCCCC)COC(=O)[C@H]([C@H](O)CCl)NC(=O)[C@H]([C@H](O)C(=O)O)NC1=O`, for which the values for the MIC in the assay on Cryptococcus neoformans, in the assay with Candida albicans and against Aspergillus fumigatus were 5 µg/mL (≈ 2.93 µM), greater than 20 µg/mL and greater than 20 µg/mL, respectively. In addition, the ED50 in the assay filed under Mus musculus [4] was 12.4 mg/kg; in the assay filed under Mus musculus [2], 10.8 mg/kg. Also, the Activity result in the assay listed under Mus musculus [5] was “Negative”.
Turning to `C/C=C1\NC(=O)[C@H]([C@H](C)O)NC(=O)[C@H](CCNC(=O)OCc2oc(=O)oc2C)NC(=O)[C@H](CCCCNC(=O)OCc2oc(=O)oc2C)NC(=O)[C@H](CC(=O)O)NC(=O)[C@@H](CCNC(=O)OCc2oc(=O)oc2C)NC(=O)[C@@H](NC(=O)C[C@H](O)CCCCCCCCCCC)COC(=O)[C@H]([C@H](O)CCl)NC(=O)[C@H]([C@H](O)C(=O)O)NC1=O`, the results for the MIC with Cryptococcus neoformans, in the assay with Candida albicans and in the assay on Aspergillus fumigatus were 10 µg/mL (≈ 5.97 µM), greater than 20 µg/mL and greater than 20 µg/mL, respectively. For the same compound, the ED50 in the assay filed under Mus musculus [4] came to 6.85 mg/kg; in the assay listed under Mus musculus [2] it was 7.8 mg/kg. Besides, the Activity entry in the assay listed under Mus musculus [5] is “Negative”.
For the compound `C/C=C1\NC(=O)[C@H]([C@H](C)O)NC(=O)[C@H](CCN)NC(=O)[C@H](CCCCNC(=O)OCc2oc(=O)oc2C)NC(=O)[C@H](CC(=O)O)NC(=O)[C@@H](CCNC(=O)OCc2oc(=O)oc2C)NC(=O)[C@@H](NC(=O)C[C@H](O)CCCCCCCCCCC)COC(=O)[C@H]([C@H](O)CCl)NC(=O)[C@H]([C@H](O)C(=O)O)NC1=O`, in the assay listed under Mus musculus [3], the Activity entry was “Partial positive”. Moreover, the MIC in the assay on Cryptococcus neoformans was 0.3 µg/mL (≈ 0.197 µM); with Candida albicans, 5 µg/mL (≈ 3.29 µM); in the assay on Aspergillus fumigatus, greater than 20 µg/mL. Besides, in the assay filed under Mus musculus [4], it took a dose of 7.07 mg/kg to reach the 50% effect level (ED50).
Take `C/C=C1\NC(=O)[C@H]([C@H](C)O)NC(=O)[C@H](CCN)NC(=O)[C@H](CCCCN)NC(=O)[C@H](CC(=O)O)NC(=O)[C@@H](CCN)NC(=O)[C@@H](NC(=O)C[C@H](O)CCCCCCCCCCCCC)COC(=O)[C@H]([C@H](O)CCl)NC(=O)[C@H]([C@H](O)C(=O)O)NC1=O`: the Activity result in the assay listed under Mus musculus [1] is “Positive”. In addition, the MIC against Cryptococcus neoformans was less than 0.02 µg/mL; with Candida albicans, 0.312 µg/mL (≈ 0.252 µM); in the assay on Aspergillus fumigatus it was 10 µg/mL (≈ 8.09 µM). The ED50 in the assay listed under Mus musculus [4] was 7.8 mg/kg; in the assay filed under Mus musculus [2], 12.4 mg/kg.
